Data on 8 molecules can be found in ChEMBL document CHEMBL1123634, “Design, synthesis, and testing of potential antisickling agents. 10. (2,2-Dimethylchroman-6-yl)alkanoic acids” (1987).

SMILES strings stand for the structures.

Type in all cases: functional
The species named for experiment [1] is Homo sapiens. In words: Antigelling activity expressed as ratio of soluble sickle hemoglobin (HbS) of compound (g/dL) and that of control at 10 mM concentration. The method, boiled down:
(§1)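 Hofrichter-type solubility assay: HbS (final around 24 g/100 mL) incubated with drug at 5, 10, 20 and 40 mM, dithionite as deoxygenant. Drugs taken up as sodium salts (2 equiv NaHCO3) in 0.15 M phosphate buffer pH 7.4, 0.18 M stock, some with N-methylpiperazine added for solubility. Each spin run includes a no-drug dHbS control and a 40 mM phenylalanine control. Ratio is soluble HbS with drug (g/dL) over soluble HbS control (g/dL). Values are averages of duplicate runs.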

The species named for experiment [2] is Homo sapiens. In words: Antigelling activity expressed as ratio of soluble sickle hemoglobin (HbS) of compound (g/dL) and that of control at 20 mM concentration. The gist of the method: as §1
The species entered for experiment [3] is Homo sapiens. In words: Antigelling activity expressed as ratio of soluble sickle hemoglobin (HbS) of compound (g/dL) and that of control at 40 mM concentration. The method, boiled down: as §1
Experiment [4] is filed under the species Homo sapiens. Nature of the experiment: Antigelling activity expressed as ratio of soluble sickle hemoglobin (HbS) of compound (g/dL) and that of control at 5 mM concentration. The gist of the method: as §1
The species entered for experiment [5] is Homo sapiens. Nature of the experiment: Antigelling activity expressed as ratio of soluble sickle hemoglobin (HbS) of compound (g/dL) and that of control at 10 mM concentration. The method, boiled down:
as §1

For experiment [6], the species on record is Homo sapiens. In words: Antigelling activity expressed as ratio of soluble sickle hemoglobin (HbS) of compound (g/dL) and that of control at 20 mM concentration. The gist of the method: as §1
The species entered for experiment [7] is Homo sapiens. In words: Antigelling activity expressed as ratio of soluble sickle hemoglobin (HbS) of compound (g/dL) and that of control at 40 mM concentration. The gist of the method: as §1
The species named for experiment [8] is Homo sapiens. In words: Antigelling activity expressed as ratio of soluble sickle hemoglobin (HbS) of compound (g/dL) and that of control at 5 mM concentration. The gist of the method: as §1

As to `CC1(C)CCc2cc(C(=O)O)ccc2O1`, the Activity was found to be 1.043 in the experiment filed under Homo sapiens [1], 1.108 in the experiment filed under Homo sapiens [2], 1.226 in the experiment filed under Homo sapiens [3] and 1.044 in the experiment filed under Homo sapiens [4].

Take `N[C@@H](Cc1ccccc1)C(=O)O` [PHENYLALANINE]: the Activity in the experiment filed under Homo sapiens [5] came to 1.048; in the experiment listed under Homo sapiens [6] it was 1.093; in the experiment filed under Homo sapiens [7] it was 1.178; in the experiment filed under Homo sapiens [4], 1.036.

As to `CC1(C)CCc2cc(CCC(=O)O)ccc2O1`, the Activity is 1.045 in the experiment listed under Homo sapiens [8], 1.077 in the experiment filed under Homo sapiens [1], 1.164 in the experiment filed under Homo sapiens [2] and 1.297 in the experiment filed under Homo sapiens [7].

Regarding `Cc1ccc(C)c(OCCCC(C)(C)C(=O)O)c1` [GEMFIBROZIL], the Activity in the experiment filed under Homo sapiens [5] was found to be 1.073; in the experiment filed under Homo sapiens [2], 1.117; in the experiment filed under Homo sapiens [7] it was 1.234; in the experiment filed under Homo sapiens [4] it was 1.04.

Take `CC(C)(Oc1ccc(Cl)cc1)C(=O)O` [CLOFIBRIC ACID]: the Activity in the experiment filed under Homo sapiens [8] amounted to 1.018; in the experiment filed under Homo sapiens [1], 1.064; in the experiment listed under Homo sapiens [2], 1.155; in the experiment listed under Homo sapiens [3], 1.302.

For `CC1(C)CCc2cc(CCCC(=O)O)ccc2O1`, the Activity in the experiment listed under Homo sapiens [1] stood at 1.086; in the experiment listed under Homo sapiens [2] it was 1.144; in the experiment listed under Homo sapiens [7], 1.299; in the experiment listed under Homo sapiens [4] it was 1.052.

Consider `CC(=O)OC(C/C(C)=C/C(=O)O)c1ccc2c(c1)CCC(C)(C)O2` (configuration not stated), for which the Activity in the experiment filed under Homo sapiens [8] was 1.01; in the experiment filed under Homo sapiens [1], 1.03; in the experiment listed under Homo sapiens [6], 1.085; in the experiment listed under Homo sapiens [7], 1.188.

On to `CC(C(=O)O)c1ccc2c(c1)CCC(C)(C)O2` (configuration not stated), for which the Activity in the experiment listed under Homo sapiens [8] came out at 1.011; in the experiment listed under Homo sapiens [1], 1.028; in the experiment filed under Homo sapiens [2], 1.095; in the experiment filed under Homo sapiens [7], 1.21.
